Assays:
[1] = Ratio of unbound drug level in brain to plasma in rat; assay type: ADME, cell-free
Procedure, shortened: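 Kp,uu derived from the in vivo brain:plasma ratio and in vitro rat fu,plasma/fu,brain, with the binding values from rat plasma protein and rat brain homogenate binding experiments.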

[2] = Tmax in Sprague-Dawley rat at 10 mg/kg, po; assay type: ADME, organism-based; design: dose 10 mg/kg, route oral; conditions: in vivo
[3] = target: Metabotropic glutamate receptor 5 (Rattus norvegicus, UniProt P31424); test: Positive allosteric modulator activity at rat mGlu5 receptor expressed in HEK293 cells assessed as potentiation of glutamate-induced calcium mobilization by fluorescence assay; assay type: functional, cell-based; conditions: read-out: EC50
Metabotropic glutamate receptor 5, sequence (P31424 whole entry): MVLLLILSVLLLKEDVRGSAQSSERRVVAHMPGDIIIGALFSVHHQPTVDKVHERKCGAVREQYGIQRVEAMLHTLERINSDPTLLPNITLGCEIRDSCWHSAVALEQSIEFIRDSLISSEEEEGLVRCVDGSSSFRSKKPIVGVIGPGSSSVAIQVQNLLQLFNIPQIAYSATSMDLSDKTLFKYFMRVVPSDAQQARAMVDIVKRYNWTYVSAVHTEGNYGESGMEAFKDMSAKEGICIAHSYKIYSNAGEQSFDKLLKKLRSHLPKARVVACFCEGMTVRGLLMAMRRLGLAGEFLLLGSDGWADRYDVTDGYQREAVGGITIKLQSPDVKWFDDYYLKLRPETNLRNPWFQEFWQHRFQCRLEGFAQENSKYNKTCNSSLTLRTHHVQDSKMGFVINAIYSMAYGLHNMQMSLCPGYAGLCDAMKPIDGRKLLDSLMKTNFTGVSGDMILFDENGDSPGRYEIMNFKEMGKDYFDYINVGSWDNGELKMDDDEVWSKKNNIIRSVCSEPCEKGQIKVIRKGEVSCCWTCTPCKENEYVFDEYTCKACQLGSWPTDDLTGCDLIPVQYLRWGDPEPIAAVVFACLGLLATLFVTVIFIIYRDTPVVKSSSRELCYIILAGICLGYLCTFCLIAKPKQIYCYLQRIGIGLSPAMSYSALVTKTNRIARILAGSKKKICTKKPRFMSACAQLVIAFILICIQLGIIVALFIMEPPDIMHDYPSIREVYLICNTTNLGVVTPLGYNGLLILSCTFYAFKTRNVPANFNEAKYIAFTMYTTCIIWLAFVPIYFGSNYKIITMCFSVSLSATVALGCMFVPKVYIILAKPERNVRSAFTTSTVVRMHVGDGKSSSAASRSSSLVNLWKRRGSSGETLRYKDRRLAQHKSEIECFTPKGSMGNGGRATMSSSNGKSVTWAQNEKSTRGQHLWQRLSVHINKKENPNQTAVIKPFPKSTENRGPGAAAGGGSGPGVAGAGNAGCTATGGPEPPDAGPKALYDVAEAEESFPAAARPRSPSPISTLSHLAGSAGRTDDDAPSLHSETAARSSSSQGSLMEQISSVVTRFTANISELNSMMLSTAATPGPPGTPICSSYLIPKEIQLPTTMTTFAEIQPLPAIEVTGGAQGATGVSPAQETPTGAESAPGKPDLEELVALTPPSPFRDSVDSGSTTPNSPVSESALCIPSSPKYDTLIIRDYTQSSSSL
Procedure, shortened: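 HEK293 cells stably expressing rat mGlu5, 15000 cells/well, grown overnight, loaded with 1 µM Fluo-4AM for 50 min at 37 °C in HBSS/20 mM HEPES/2.5 mM probenecid pH 7.4. Compound added, then an EC20 of glutamate 140 s later and an EC80 90–120 s after that. Fluorescence over basal normalized to maximal glutamate response (100 µM glutamate); compound at up to 30 µM; ≥3 independent determinations.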

[4] = Cmax in Sprague-Dawley rat at 10 mg/kg, po; assay type: ADME, organism-based; design: dose 10 mg/kg, route oral; conditions: in vivo
[5] = target: Metabotropic glutamate receptor 6 (Rattus norvegicus, UniProt P35349); test: Positive allosteric modulator activity at rat mGlu6 receptor expressed in HEK293 cells assessed as glutamate-induced GIRK channel-mediated thallium flux treated 140s prior to gluatamate challenge by fluorescence analysis; assay type: cell-based
Metabotropic glutamate receptor 6, sequence (P35349 whole entry): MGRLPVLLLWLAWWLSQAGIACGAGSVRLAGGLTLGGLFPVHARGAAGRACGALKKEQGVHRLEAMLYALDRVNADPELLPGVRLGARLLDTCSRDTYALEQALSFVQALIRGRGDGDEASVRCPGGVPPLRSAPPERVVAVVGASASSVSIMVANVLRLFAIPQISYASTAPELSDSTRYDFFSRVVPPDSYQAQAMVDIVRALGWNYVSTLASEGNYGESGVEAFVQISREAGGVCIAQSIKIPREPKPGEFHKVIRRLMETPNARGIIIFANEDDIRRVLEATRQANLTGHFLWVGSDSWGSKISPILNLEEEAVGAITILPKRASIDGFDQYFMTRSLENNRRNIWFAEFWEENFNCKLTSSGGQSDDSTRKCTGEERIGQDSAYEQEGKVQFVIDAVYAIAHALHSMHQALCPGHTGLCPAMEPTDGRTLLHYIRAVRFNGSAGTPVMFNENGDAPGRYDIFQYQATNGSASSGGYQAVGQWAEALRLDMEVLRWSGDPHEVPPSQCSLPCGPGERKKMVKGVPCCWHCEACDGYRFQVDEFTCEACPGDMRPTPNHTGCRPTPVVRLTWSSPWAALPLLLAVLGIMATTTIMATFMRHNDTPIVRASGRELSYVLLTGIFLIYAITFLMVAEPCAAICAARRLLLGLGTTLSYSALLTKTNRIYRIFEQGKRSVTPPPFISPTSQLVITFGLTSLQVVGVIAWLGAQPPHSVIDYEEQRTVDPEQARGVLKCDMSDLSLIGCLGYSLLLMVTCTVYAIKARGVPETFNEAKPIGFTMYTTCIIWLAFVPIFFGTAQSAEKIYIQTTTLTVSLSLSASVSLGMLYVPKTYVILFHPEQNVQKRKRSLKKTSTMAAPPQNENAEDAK
Procedure, shortened: (§1)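 HEK293-GIRK cells expressing rat mGlu2, 3, 4, 6, 7 or 8, 15000 cells/well. Vehicle or 10 µM compound added, then 140 s later a glutamate CRC (L-AP4 for mGlu7) in thallium buffer (12 mM thallium sulfate, 10 mM HEPES). Thallium flux through GIRK read by fluorescence.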

Rattus norvegicus [6] = test: Toxicity in Sprague-Dawley rat assessed as autonomic nervous system deficit at 100 mg/kg, po measured up to 4 hrs by irwin neurological test; assay type: organism-based; design: dose 100 mg/kg, route oral; conditions: in vivo
Procedure, shortened: (§2)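 Male Sprague–Dawley rats (250–300 g) scored at baseline, then given vehicle (20% HP-β-CD) or 100 mg/kg po (n = 6 each). Modified Irwin battery repeated at 30 min, 1 h and 4 h; each end point scored 0, 1 or 2; significance taken at p ≤ 0.05.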

[7] = target: Metabotropic glutamate receptor 4 (Rattus norvegicus, UniProt P31423); test: Positive allosteric modulator activity at rat mGlu4 receptor expressed in HEK293 cells assessed as glutamate-induced GIRK channel-mediated thallium flux treated 140s prior to gluatamate challenge by fluorescence analysis; assay type: cell-based; procedure, shortened: as §1
Rattus norvegicus [8] = test: AUC (0 to 24 hrs) in Sprague-Dawley rat plasma at 10 mg/kg, po; assay type: ADME, organism-based; design: time < 24 hr, dose 10 mg/kg, route oral; conditions: in vivo
Rattus norvegicus [9] = test: Toxicity in Sprague-Dawley rat assessed as motor output at 30 to 100 mg/kg, po after 30 mins by rotarod test; assay type: organism-based; design: dose 30-100 mg/kg, route oral; conditions: in vivo, 0.5 h
Procedure, shortened: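 Male Sprague–Dawley rats (250–300 g) trained twice on a 20 rpm rotarod (120 s trials); animals below 85 s at baseline were excluded. Rats received 30, 56.6 or 100 mg/kg po in 20% HP-β-CD or vehicle (n = 6) and were tested 30 min later in a 120 s trial; time on the rod was recorded, with a 120 s cutoff.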

Plasma [10] = test: Fraction unbound in rat plasma; assay type: ADME, cell-free
Rattus norvegicus [11] = test: Toxicity in Sprague-Dawley rat assessed as somatomotor nervous system deficit at 100 mg/kg, po measured up to 4 hrs by irwin neurological test; assay type: organism-based; design: dose 100 mg/kg, route oral; conditions: in vivo; procedure, shortened: as §2
[12] = Kinetic solubility of the compound in buffer at pH 4; assay type: physicochemical
Procedure, shortened: (§3)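 Kinetic aqueous solubility measured in buffers at pH 2, 4 and 7.4.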

[13] = Retention time of the compound by LCMS analysis; assay type: physicochemical
Rattus norvegicus [14] = test: Antipsychotic activity in po dosed Sprague-Dawley rat assessed as reversal of amphetamine-induced hyperlocomotion administered for 30 mins prior to amphetamine challenge for 60 mins; assay type: functional, organism-based
Procedure, shortened: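 Male Sprague–Dawley rats (250–375 g), food-deprived overnight, habituated 30 min in locomotor chambers. Compound given po (3–100 mg/kg in 20% HP-β-CD, pH 6–7, ≤10 mL/kg) 30 min before amphetamine 1 mg/kg sc, then monitored 60 min (120 min total). Photobeam breaks over 60–120 min give percent reversal against the vehicle+amphetamine group, mean ± SE, n = 6–8.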

Plasma [15] = test: Fraction unbound in human plasma; assay type: ADME, cell-free
[16] = target: Metabotropic glutamate receptor 7 (Rattus norvegicus, UniProt P35400); test: Positive allosteric modulator activity at rat mGlu7 receptor expressed in HEK293 cells assessed as L-AP4-induced GIRK channel-mediated thallium flux treated 140s prior to L-AP4 challenge by fluorescence analysis; assay type: cell-based; procedure, shortened: as §1
[17] = Drug uptake in Sprague-Dawley rat brain at 56.6 mg/kg, po after 1.5 hrs by LC-MS/MS analysis; assay type: ADME, organism-based; design: dose 56.6 mg/kg, route oral; conditions: read-out: Drug uptake
Procedure, shortened: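 Male Sprague–Dawley rats (250–375 g), fasted overnight, were dosed orally at 56.6 mg/kg in 20% HP-β-cyclodextrin (pH 6–7) during an amphetamine hyperlocomotion screen. Brain and plasma were taken at 1.5 h. Brain was homogenized in 70:30 2-propanol:water, and samples were diluted in acetonitrile with 50 nM carbamazepine internal standard. Analysis was C18 gradient LC-ESI-MS/MS against a standard curve.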

[18] = Kinetic solubility of the compound in buffer at pH 7.4; assay type: physicochemical; procedure, shortened: as §3
[19] = Kinetic solubility of the compound in buffer at pH 2; assay type: physicochemical; procedure, shortened: as §3
[20] = Half life in rat at 1 mg/kg, iv and 10 mg/kg, po; assay type: ADME, organism-based; conditions: in vivo
Procedure, shortened: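 Rat pharmacokinetics with 1 mg/kg IV and 10 mg/kg PO dosing; oral arm given in 0.5% methyl cellulose (1 mg/mL, noncrossover) to male Sprague–Dawley rats.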

[21] = target: Metabotropic glutamate receptor 8 (Rattus norvegicus, UniProt P70579); test: Positive allosteric modulator activity at rat mGlu8 receptor expressed in HEK293 cells assessed as glutamate-induced GIRK channel-mediated thallium flux treated 140s prior to glutamate challenge by fluorescence analysis; assay type: cell-based; procedure, shortened: as §1
Metabotropic glutamate receptor 8, sequence (P70579 whole entry): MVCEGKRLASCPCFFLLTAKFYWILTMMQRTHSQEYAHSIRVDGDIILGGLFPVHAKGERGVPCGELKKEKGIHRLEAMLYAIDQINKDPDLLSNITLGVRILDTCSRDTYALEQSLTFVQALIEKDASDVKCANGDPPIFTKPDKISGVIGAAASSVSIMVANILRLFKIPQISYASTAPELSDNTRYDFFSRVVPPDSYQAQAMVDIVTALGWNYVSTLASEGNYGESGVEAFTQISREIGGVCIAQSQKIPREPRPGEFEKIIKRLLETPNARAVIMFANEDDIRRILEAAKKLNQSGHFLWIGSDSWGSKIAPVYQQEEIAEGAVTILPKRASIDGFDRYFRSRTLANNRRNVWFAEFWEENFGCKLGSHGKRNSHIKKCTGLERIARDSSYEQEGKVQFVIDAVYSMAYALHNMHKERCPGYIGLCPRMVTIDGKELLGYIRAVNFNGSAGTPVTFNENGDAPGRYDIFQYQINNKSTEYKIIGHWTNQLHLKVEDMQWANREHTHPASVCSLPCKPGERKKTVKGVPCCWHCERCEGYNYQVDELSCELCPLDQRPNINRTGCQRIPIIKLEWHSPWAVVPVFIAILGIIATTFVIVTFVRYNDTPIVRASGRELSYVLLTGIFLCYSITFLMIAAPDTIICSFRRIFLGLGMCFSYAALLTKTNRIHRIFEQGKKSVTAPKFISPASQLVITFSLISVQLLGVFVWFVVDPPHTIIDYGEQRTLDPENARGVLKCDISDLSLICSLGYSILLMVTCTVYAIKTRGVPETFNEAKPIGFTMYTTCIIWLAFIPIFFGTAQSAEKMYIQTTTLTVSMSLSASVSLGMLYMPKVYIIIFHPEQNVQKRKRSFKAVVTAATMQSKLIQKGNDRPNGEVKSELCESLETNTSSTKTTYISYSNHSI

[22] = target: Metabotropic glutamate receptor 1 (Rattus norvegicus, UniProt P23385); test: Positive allosteric modulator activity at rat mGlu1 receptor expressed in HEK293 cells assessed as glutamate-induced calcium mobilization treated 140s prior to glutamate challenge by fluorescence assay; assay type: functional, cell-based
Procedure, shortened: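 HEK293 cells stably expressing rat mGlu1, 20000 cells/well, Fluo-4AM calcium flux. Vehicle or 10 µM compound (final) added, then a glutamate concentration–response curve 140 s later.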

Cytochrome P450 2D6 = Cytochrome P450 2D6 (Homo sapiens, UniProt P10635); test: Inhibition of CYP2D6 in human liver microsomes; assay type: ADME
Cytochrome P450 2D6, sequence (P10635 whole entry): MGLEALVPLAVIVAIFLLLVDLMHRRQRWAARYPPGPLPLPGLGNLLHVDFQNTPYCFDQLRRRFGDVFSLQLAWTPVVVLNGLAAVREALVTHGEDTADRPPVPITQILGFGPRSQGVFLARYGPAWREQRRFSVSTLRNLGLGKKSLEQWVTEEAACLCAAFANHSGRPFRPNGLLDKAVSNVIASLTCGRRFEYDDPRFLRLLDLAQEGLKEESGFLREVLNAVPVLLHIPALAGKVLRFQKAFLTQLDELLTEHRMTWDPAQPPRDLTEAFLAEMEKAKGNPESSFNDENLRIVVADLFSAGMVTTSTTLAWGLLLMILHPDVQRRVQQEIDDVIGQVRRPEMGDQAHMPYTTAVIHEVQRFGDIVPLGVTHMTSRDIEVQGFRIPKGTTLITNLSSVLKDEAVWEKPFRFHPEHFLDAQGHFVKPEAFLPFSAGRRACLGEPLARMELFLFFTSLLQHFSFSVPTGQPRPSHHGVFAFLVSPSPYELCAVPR
Procedure, shortened: (§4)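 CYP1A2, 2C9, 2D6 and 3A4 inhibition measured together in a cocktail assay with human liver microsomes and known probe substrates; IC50 determined.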

[23] = Fraction unbound in rat brain; assay type: ADME, tissue-based
Procedure, shortened: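 Fraction unbound measured by rat brain homogenate binding.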

Cytochrome P450 3A4 = Cytochrome P450 3A4 (Homo sapiens, UniProt P08684); test: Inhibition of CYP3A4 in human liver microsomes; assay type: ADME; procedure, shortened: as §4
Cytochrome P450 3A4, sequence (P08684 whole entry): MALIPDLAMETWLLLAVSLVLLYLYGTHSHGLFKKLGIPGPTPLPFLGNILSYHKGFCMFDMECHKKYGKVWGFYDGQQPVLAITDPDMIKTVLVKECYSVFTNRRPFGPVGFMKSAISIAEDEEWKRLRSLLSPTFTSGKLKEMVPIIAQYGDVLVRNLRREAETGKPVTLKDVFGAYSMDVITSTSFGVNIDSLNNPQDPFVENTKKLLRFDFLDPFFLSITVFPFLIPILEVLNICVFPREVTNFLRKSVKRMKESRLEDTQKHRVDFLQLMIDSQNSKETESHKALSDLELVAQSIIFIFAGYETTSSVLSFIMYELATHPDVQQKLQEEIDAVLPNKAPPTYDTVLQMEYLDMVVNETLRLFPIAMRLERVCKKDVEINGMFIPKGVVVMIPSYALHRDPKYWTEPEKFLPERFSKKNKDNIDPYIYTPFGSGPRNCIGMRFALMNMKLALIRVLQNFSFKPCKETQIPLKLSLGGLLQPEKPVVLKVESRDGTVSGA

[24] = target: Metabotropic glutamate receptor 2 (Rattus norvegicus, UniProt P31421); test: Positive allosteric modulator activity at rat mGlu2 receptor expressed in HEK293 cells assessed as glutamate-induced GIRK channel-mediated thallium flux treated 140s prior to gluatamate challenge by fluorescence analysis; assay type: cell-based; procedure, shortened: as §1
Metabotropic glutamate receptor 2, sequence (P31421 whole entry): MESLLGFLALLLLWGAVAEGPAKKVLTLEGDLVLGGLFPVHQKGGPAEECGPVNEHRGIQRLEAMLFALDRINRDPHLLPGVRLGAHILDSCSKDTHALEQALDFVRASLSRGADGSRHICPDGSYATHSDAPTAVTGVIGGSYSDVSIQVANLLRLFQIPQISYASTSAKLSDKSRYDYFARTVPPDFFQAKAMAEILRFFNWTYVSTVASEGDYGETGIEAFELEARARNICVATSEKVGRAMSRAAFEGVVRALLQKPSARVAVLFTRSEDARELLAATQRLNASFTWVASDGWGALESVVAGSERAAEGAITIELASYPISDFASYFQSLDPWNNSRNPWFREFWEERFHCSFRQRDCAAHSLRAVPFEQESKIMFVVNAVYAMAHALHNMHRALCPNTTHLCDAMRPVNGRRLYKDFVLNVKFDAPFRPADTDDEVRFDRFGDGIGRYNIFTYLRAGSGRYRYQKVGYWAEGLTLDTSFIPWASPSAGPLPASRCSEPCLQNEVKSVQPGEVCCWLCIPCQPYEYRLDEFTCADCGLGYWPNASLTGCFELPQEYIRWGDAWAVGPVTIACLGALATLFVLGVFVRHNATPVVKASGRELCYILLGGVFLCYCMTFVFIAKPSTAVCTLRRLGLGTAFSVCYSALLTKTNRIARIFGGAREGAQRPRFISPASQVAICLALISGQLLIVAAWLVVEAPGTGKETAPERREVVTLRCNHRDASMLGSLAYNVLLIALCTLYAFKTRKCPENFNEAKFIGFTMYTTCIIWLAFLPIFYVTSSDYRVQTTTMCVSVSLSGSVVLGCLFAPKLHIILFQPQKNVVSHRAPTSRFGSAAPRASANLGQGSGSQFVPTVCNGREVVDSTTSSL

O=C1NCCc2nc(OCc3cccc(F)c3)ccc21
K(p,uu,brain) [1]: 1.1 | Tmax [2]: 30 min | EC50 [3]: 0.225 µM | Cmax [4]: 3.36 µM | EC50 [5]: > 10 µM | Activity (Rattus norvegicus [6]): Non-toxic | EC50 [7]: > 10 µM | AUC (Rattus norvegicus [8]): 6.2 µM·h | Activity (Rattus norvegicus [9]): Non-toxic | Fu (Plasma [10]): 0.034 | Activity (Rattus norvegicus [11]): Non-toxic | Kinetic_solubility [12]: 29 µM | Retention_time [13]: 0.736 min | inhibition (Rattus norvegicus [14]): Dose-dependent effect | Fu (Plasma [15]): 0.047 | EC50 [16]: > 10 µM | concentration at 1.5 h [17]: 16.6 µM | Kinetic_solubility [18]: 28 µM | Kinetic_solubility [19]: 38 µM | half-life [20]: 18 min | EC50 [21]: > 10 µM | EC50 [22]: > 10 µM | IC50 (Cytochrome P450 2D6): > 30 µM | fraction unbound [23]: 0.02 | IC50 (Cytochrome P450 3A4): > 30 µM | EC50 [24]: > 10 µM
